Measurements taken from ChEMBL document CHEMBL1141083, “Development of human calcitonin gene-related peptide (CGRP) receptor antagonists. 1. Potent and selective small molecule CGRP antagonists. 1-[N2-[3,5-dibromo-N-[[4-(3,4-dihydro-2(1H)-oxoquinazolin-3-yl)-1-piperidinyl]carbonyl]-D-tyrosyl]-l-lysyl]-4-(4-pyridinyl)piperazine: the first CGRP antagonist …” (J Med Chem, 2005).

How the values were obtained:
[1] = biological target: T1, Calcitonin gene-related peptide type 1 receptor (Homo sapiens, UniProt O60894+Q16602); experiment: Affinity against human calcitonin gene related peptide receptor (1 uM) expressed in SK-N-MC cells using [125I]-CGRP as radioligand after 180 minutes of incubation at pH 7.40; format: cell-based
T1 sequence (Q16602 whole entry, one chain of several): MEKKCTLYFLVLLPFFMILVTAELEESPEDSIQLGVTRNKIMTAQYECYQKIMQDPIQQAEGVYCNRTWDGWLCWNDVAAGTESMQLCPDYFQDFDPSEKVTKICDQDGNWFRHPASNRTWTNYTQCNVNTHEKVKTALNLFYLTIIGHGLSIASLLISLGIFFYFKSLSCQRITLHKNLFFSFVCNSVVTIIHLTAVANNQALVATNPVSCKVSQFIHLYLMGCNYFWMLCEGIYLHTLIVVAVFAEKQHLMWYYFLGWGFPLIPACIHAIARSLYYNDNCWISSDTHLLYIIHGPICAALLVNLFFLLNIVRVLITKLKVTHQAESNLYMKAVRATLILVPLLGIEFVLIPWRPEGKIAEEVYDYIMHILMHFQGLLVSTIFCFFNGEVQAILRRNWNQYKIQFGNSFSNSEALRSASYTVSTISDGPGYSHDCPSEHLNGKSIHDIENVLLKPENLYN
Procedure, shortened: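 SK-N-MC cell membranes, frozen at -80 °C in Tris/BSA/bacitracin buffer, then diluted 1:10 in assay buffer (50 mM Tris, 150 mM NaCl, 5 mM MgCl2, 1 mM EDTA, pH 7.40). Filtered, gamma counted, nonspecific binding with 1 μM human α-CGRP. IC50 by one-site nonlinear regression; at least three experiments in triplicate.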

[2] = biological target: Calcitonin gene-related peptide type 1 receptor (Rattus norvegicus, UniProt Q63118); experiment: Affinity against calcitonin gene related peptide receptor (1 uM) in rat spleen using [125I]CGRP as radioligand after 180 minutes of incubation at pH 7.40; format: tissue-based
Sequence of Calcitonin gene-related peptide type 1 receptor (Rattus norvegicus, UniProt Q63118) (Q63118 whole entry): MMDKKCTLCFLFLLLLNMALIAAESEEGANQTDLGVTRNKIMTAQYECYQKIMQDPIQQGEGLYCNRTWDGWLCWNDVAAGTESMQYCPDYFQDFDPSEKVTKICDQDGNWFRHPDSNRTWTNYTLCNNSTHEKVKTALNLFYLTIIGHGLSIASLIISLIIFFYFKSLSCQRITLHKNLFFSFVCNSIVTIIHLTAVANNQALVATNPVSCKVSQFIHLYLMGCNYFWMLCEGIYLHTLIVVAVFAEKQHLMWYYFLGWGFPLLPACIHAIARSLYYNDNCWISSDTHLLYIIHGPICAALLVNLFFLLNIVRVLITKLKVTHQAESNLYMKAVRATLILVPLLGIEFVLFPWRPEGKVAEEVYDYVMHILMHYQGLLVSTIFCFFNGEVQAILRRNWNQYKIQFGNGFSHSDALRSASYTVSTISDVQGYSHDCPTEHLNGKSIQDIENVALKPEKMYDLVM
Procedure, shortened: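 Membrane homogenates of marmoset or rat spleen, diluted 1:10 in assay buffer (50 mM Tris, 150 mM NaCl, 5 mM MgCl2, 1 mM EDTA, pH 7.40). Incubated 180 min at ambient temperature with 50 pM 125I-CGRP and increasing test concentrations, then filtered on PEI-treated GF/B filters and gamma counted. Nonspecific binding defined with 1 μM human α-CGRP. IC50 from one-site nonlinear regression.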

[3] = biological target: T1, Calcitonin gene-related peptide type 1 receptor; experiment: Antagonistic activity against calcitonin gene related peptide receptor determined by measuring the formation of cyclic AMP in SK-N-MC cells; format: functional, cell-based; details: read-out: pA2 (converted)

COc1ccccc1N1CCN(C(=O)N[C@@H](Cc2cc(Br)c(O)c(Br)c2)C(=O)N[C@H](CCCCN)C(=O)N2CCN(c3ccncc3)CC2)CC1
IC50 [1]: 226 nM

COc1ccccc1C1CCN(C(=O)N[C@@H](Cc2cc(Br)c(O)c(Br)c2)C(=O)N[C@H](CCCCN)C(=O)N2CCN(c3ccncc3)CC2)CC1
IC50 [1]: 250 nM

NCCCC[C@@H](NC(=O)[C@H](Cc1cc(Br)c(N)c(Br)c1)NC(=O)CCCc1ccccc1)C(=O)N1CCN(c2ccccc2)CC1
IC50 [1]: > 300000 nM

NCCCC[C@H](NC(=O)[C@@H](Cc1cc(Br)c(O)c(Br)c1)NC(=O)CCCc1ccccc1)C(=O)NCCc1ccccc1
IC50 [1]: > 300000 nM

NCCCC[C@@H](NC(=O)[C@H](Cc1cc(Br)c(N)c(Br)c1)NC(=O)CCCc1ccccc1)C(=O)N1CCNCC1
IC50 [1]: > 300000 nM

NCCCC[C@@H](NC(=O)[C@H](Cc1cc(Br)c(N)c(Br)c1)NC(=O)CCc1ccccc1)C(=O)NCCc1ccccc1
IC50 [1]: 196000 nM

NCCCC[C@@H](NC(=O)[C@H](Cc1cc(Br)c(O)c(Br)c1)NC(=O)N1CCC(N2Cc3ccccc3NC2=O)CC1)C(=O)N1CCN(c2ccncc2)CC1
IC50 [2]: 6.4 nM

COc1ccccc1CCNC(=O)N[C@@H](Cc1cc(Br)c(O)c(Br)c1)C(=O)N[C@H](CCCCN)C(=O)N1CCN(c2ccncc2)CC1
IC50 [1]: 1000 nM

NCCCC[C@@H](NC(=O)[C@H](Cc1cc(Br)c(O)c(Br)c1)NC(=O)CCCc1ccccc1)C(=O)NCCc1ccccc1
IC50 [1]: 17000 nM

NCCCC[C@@H](NC(=O)[C@H](Cc1cc(Br)c(N)c(Br)c1)NC(=O)CCCc1ccccc1)C(=O)N1CCN(c2ccncc2)CC1
IC50 [1]: 10300 nM

NCCCC[C@@H](NC(=O)[C@H](Cc1cc(Br)c(O)c(Br)c1)NC(=O)N1CCC(n2c(=O)oc3ccccc32)CC1)C(=O)N1CCN(c2ccncc2)CC1
IC50 [1]: 44 nM | Kb [3]: 10 nM

COc1ccccc1CCNC(=O)N[C@@H](Cc1cc(Br)c(O)c(Br)c1)C(=O)N[C@H](CCCCN)C(=O)NCCc1ccccc1
IC50 [1]: 13000 nM

COc1cccc(CCNC(=O)N[C@@H](Cc2cc(Br)c(O)c(Br)c2)C(=O)N[C@H](CCCCN)C(=O)N2CCN(c3ccncc3)CC2)c1
IC50 [1]: 200 nM | Kb [3]: 126 nM | IC50 [2]: 70500 nM

NCCCC[C@H](NC(=O)[C@H](Cc1cc(Br)c(O)c(Br)c1)NC(=O)CCCc1ccccc1)C(=O)NCCc1ccccc1
IC50 [1]: > 300000 nM

NCCCC[C@@H](NC(=O)[C@H](Cc1cc(Br)c(O)c(Br)c1)NC(=O)N1CCC(N(C(N)=O)c2ccccc2)CC1)C(=O)N1CCN(c2ccncc2)CC1
IC50 [1]: 4.7 nM | Kb [3]: 0.794 nM

NCCCC[C@@H](NC(=O)[C@@H](Cc1cc(Br)c(O)c(Br)c1)NC(=O)CCCc1ccccc1)C(=O)NCCc1ccccc1
IC50 [1]: > 300000 nM

NCCCC[C@@H](NC(=O)[C@H](Cc1cc(Br)c(O)c(Br)c1)NC(=O)N1CCC(n2c(O)nc3ccccc32)CC1)C(=O)N1CCN(c2ccncc2)CC1
IC50 [1]: 0.2 nM | Kb [3]: 0.0794 nM | IC50 [2]: 56.7 nM

NCCCC[C@@H](NC(=O)[C@H](Cc1cc(Br)c(O)c(Br)c1)NC(=O)N1CCC(n2cc(-c3ccccc3)[nH]c2=O)CC1)C(=O)N1CCN(c2ccncc2)CC1
IC50 [1]: 0.05 nM

NCCCC[C@@H](NC(=O)[C@H](Cc1cc(Br)c(N)c(Br)c1)NC(=O)CCCc1ccccc1)C(=O)Nc1ccccc1
IC50 [1]: 50000 nM

NCCCC[C@@H](NC(=O)[C@H](Cc1cc(Br)c(N)c(Br)c1)NC(=O)CCCc1ccccc1)C(=O)NCCc1ccccc1
IC50 [1]: 40000 nM
